HKDC1 inhibitor: HKDC1 (human) hexokinase inhibition; hit rate 0.16% among 340,000; recombinant HKDC1, G6PDH/diaphorase resazurin coupled fluorescence; inhibition, % at 20 µM;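 active = inhibition above about 35% when tested at 20 µM, limit read from the data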;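 note: plate controls were DMSO wells with enzyme for no effect and DMSO wells lacking enzyme for full effect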
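Assay system: in-house recombinant HK5 (HKDC1) enzyme. Input: HKDC1 at 5 µg/mL. Medium: Tris pH 8.0 buffer with MgCl2, Tween-20, BSA, BME. Dosing: single 20 µM dose. Schedule: 90 min reaction incubation at room temperature, dark. Signal: resazurin-to-resorufin fluorescence via G6PDH and diaphorase coupling, 525/613 nm. Controls: DMSO-enzyme wells negative, buffer-substituted wells positive.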
Apaf1 inhib: inhibitors of human Apaf-1 apoptosome; AID 489030; O14727; inhibition, % at 20 µM; hit rate 0.71% among 330,000; reconstituted apoptosome caspase-3 activity, DEVD-Rh110 fluorescence; active = inhibition of at least 40% at 20 µM;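 note: plate controls were DMSO wells for no effect and DEVD-CHO caspase inhibitor wells for full effect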
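Material: reconstituted apoptosome with Apaf-1, cytochrome c, caspase-9, procaspase-3, dATP / Buffer or medium: pH 7.5 Hepes buffer with CHAPS, BSA, DTT / Also added: cytochrome c with DEVD-Rh110 / Schedule: compound with Apaf-1, dATP, procaspase-3 30 min, then 50 min reaction, room temperature / Technique: rhodamine 110 fluorescence at Ex 480/Em 540 nm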
Redox H2O2 prof: compounds producing H2O2 with reducing agent – biochemical, NIH compound library profiling, artefact control for MLSCN library redox annotation, primary screen. DTT-dependent redox cycling H2O2, phenol red/HRP absorbance; 100% = 100 µM peroxide control, 0% = buffer. activation, % at 10 µM. hit rate 0.03% among 200,000. AID 878;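 active = activation of at least 50% relative to the plate's high and low controls in the primary single-dose screen; inactive = activation below 50%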;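 note: compound incubated with DTT at 0.8 mM final as the reducing agent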
UBC9 SUMO inh: SUMOylation inhibition; AID 2006; inhibition, % at 35 µM; HTRF SUMOylation assay, SAE1/SAE2 + UBC9, in vitro; P63279; hit rate 0.36% among 290,000; in the data active = inhibition above about 50%, passing the limit was not always enough
Target sequence (P63279 whole entry, looked up): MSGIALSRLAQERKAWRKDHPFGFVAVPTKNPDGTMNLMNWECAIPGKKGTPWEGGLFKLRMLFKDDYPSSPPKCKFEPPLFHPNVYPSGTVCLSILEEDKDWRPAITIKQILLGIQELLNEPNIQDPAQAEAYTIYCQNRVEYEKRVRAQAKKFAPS
GSTO1 inh: GSTO1 inhibition, counter-screen for RBBP9 inhibitors; P78417; recombinant GSTO1, activity-based probe fluorescence polarization; inhibition, % at 5.96 µM; hit rate 1.1% among 300,000;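 active = inhibition above the campaign mean inhibition plus 3 SD, cut at about 35% in these data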;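 note: 0% = GSTO1-1 with DMSO and 100% = wells lacking GSTO1-1 enzyme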
Target sequence (P78417 whole entry, looked up): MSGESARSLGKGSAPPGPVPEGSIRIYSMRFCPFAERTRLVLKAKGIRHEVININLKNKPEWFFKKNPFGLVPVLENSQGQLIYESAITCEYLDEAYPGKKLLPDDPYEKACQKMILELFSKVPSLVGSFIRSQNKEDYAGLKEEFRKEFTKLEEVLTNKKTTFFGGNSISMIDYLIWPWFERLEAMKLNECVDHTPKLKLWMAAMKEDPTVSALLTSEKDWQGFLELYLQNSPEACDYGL
Apaf-1 inh conf2: Apaf-1 inhibition, single-dose confirmed. shares compounds with Apaf1 inhib. reconstituted apoptosome, caspase-3 DEVD-Rh110 fluorescence. inhibition, % at 20 µM. hit rate 25% among 1,800;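 active = mean inhibition of at least 40% at 20 µM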;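 note: plate controls were DMSO wells for no effect and DEVD-CHO caspase inhibitor control wells for full effect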
Rh110 interf inh: interferes with Rh110 fluorescence, flagging false Apaf-1 inhibitors. shares compounds with Apaf1 inhib. Rh110 fluorescence interference, quenched caspase reaction. activation (fluorescence interference), % at 20 µM. 1,800 tested, under 10 active;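 active = signal rise of 40% or more at 20 µM, treated as a fluorescence artifact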
Fluor interf inh: counter-screen for Apaf-1 inhibitors: fluorescence interference, dose response; shares compounds with Apaf1 inhib; fluorescence interference counterscreen, Apaf-1 assay format; IC50, µM; 460 tested, under 10 active; AID 588538; call rule not given here
The depositor's hits bear a star. This is a sample that favours compounds with a hit; in the whole collection about 1.4% have one here.

How did COC(=O)C1=C(C)N(Cc2ccccc2)C(=NCc2ccccc2)N[C@H]1c1cccc(C(F)(F)F)c1 do in these assays?
HKDC1 inhibitor: 0.7; Apaf1 inhib: 64.7*; Apaf-1 inh conf2: 33.0; Rh110 interf inh: 14.7

What do the screens show for `COc1cc(/C=C2\C(=O)ON=C2c2ccc(Cl)cc2)ccc1O`?
HKDC1 inhibitor: 17.1; Apaf1 inhib: 12.6; GSTO1 inh: 10.0

Results for CCOC(=O)c1c(NC(=O)CN2CCN(C(=O)c3ccco3)CC2)sc2c1CCCC2 ?
HKDC1 inhibitor: -2.5; Apaf1 inhib: 47.9*; Redox H2O2 prof: 1.8; UBC9 SUMO inh: -66.3; GSTO1 inh: 21.0; Apaf-1 inh conf2: 7.5; Rh110 interf inh: 10.3

What do the screens show for `c1csc(Cc2nn3c(-c4n[nH]c5c4CCC5)nnc3s2)c1`?
HKDC1 inhibitor: 3.8; Apaf1 inhib: 40.8*; Redox H2O2 prof: -1.4; UBC9 SUMO inh: 24.8; GSTO1 inh: 4.8; Apaf-1 inh conf2: 33.6; Rh110 interf inh: 7.1

How did CN(C)CCCNC(=O)CC1C[C@H](C(=O)N2CCCCC2)[C@@]2(CCc3ccccc3)c3[nH]c4ccccc4c3CCN2C1=O (some centres not stated) do in these assays?
HKDC1 inhibitor: -4.0; Apaf1 inhib: 45.9*; Apaf-1 inh conf2: 10.9; Rh110 interf inh: 0.0

Results for CCOC(=O)C1(Cc2cccc(OC)c2)CCCN(C(=O)CCN2CCCO2)C1 (configuration not stated) ?
HKDC1 inhibitor: -6.3; Apaf1 inhib: 1.4; UBC9 SUMO inh: -13.5; GSTO1 inh: 4.7

How did CCOC(=O)c1cc(C(=O)c2cccs2)n2ccc(C(C)=O)cc12 do in these assays?
HKDC1 inhibitor: 4.1; Apaf1 inhib: 42.3*; Redox H2O2 prof: -0.1; UBC9 SUMO inh: -6.4; GSTO1 inh: 13.9; Apaf-1 inh conf2: 9.7; Rh110 interf inh: 4.2

Results for COc1ccccc1NC1=C(NC(C)=O)C(=O)c2ccccc2C1=O ?
HKDC1 inhibitor: 12.5; Redox H2O2 prof: -0.7; UBC9 SUMO inh: -0.6

Results for O=c1c(-c2nn[nH]n2)coc2ccc(Cl)cc12 ?
HKDC1 inhibitor: 2.4; Apaf1 inhib: 0.1; Redox H2O2 prof: -1.1; UBC9 SUMO inh: 1.6; GSTO1 inh: 9.3

Results for COc1cc(C(=O)OCCCN=C2NS(=O)(=O)c3ccccc32)cc(OC)c1OC ?
HKDC1 inhibitor: -3.3; Apaf1 inhib: 7.0; Redox H2O2 prof: -0.4; UBC9 SUMO inh: 3.9; GSTO1 inh: 3.6

How did O=C(/C=C/c1ccc(O)c(O)c1)OCCc1ccccc1 do in these assays?
HKDC1 inhibitor: 4.3; Apaf1 inhib: -3.2; GSTO1 inh: 16.9

Results for Cc1nonc1C(=O)N/N=C/c1ccc([N+](=O)[O-])o1 ?
HKDC1 inhibitor: 5.0; Apaf1 inhib: 26.5; Redox H2O2 prof: -2.5; UBC9 SUMO inh: 33.2; GSTO1 inh: 23.6

Results for COC1=C(Nc2ccccc2OC)C(=O)c2ccccc2C1=O ?
HKDC1 inhibitor: 7.9; Apaf1 inhib: 54.5*; UBC9 SUMO inh: 62.9; GSTO1 inh: 10.2; Apaf-1 inh conf2: 14.1; Rh110 interf inh: 11.2

What do the screens show for `NS(=O)(=O)c1ccc(CCNC(=O)c2ccc3c(=O)n4c(nc3c2)CCCCC4)cc1`?
HKDC1 inhibitor: 0.7; Apaf1 inhib: 8.7

How did C#CCOCCOCCOCCNc1nc(N2CCN(C(=O)CCCCCCCCCCNC(=O)Cn3cc(CCCCCN)nn3)CC2)nc(N2CCN(C(=O)CCCCCCCCCCNC(=O)Cn3cc(CCCCCN)nn3)CC2)n1 do in these assays?
HKDC1 inhibitor: -9.0; Apaf1 inhib: 65.0*; GSTO1 inh: 1.3; Apaf-1 inh conf2: 50.6*; Rh110 interf inh: 7.0; Fluor interf inh: >100

How did CCCCNC(=O)C(C)N(CCN(C)C)C(=O)CCCN1C(=O)NC(c2ccc([N+](=O)[O-])cc2)C(C(=O)OCc2ccccc2)=C1C (configuration not stated) do in these assays?
HKDC1 inhibitor: -3.7; Apaf1 inhib: 45.3*; Apaf-1 inh conf2: 14.0; Rh110 interf inh: 8.2

What do the screens show for `COC(=O)C1=C(C)N(Cc2ccccc2)C(=NCCc2cccnc2)N[C@H]1c1ccc(Br)cc1`?
HKDC1 inhibitor: -4.7; Apaf1 inhib: 51.3*; Apaf-1 inh conf2: 10.8; Rh110 interf inh: 0.5

Results for CN1CCN(C(=O)c2cc([N+](=O)[O-])ccc2Cl)CC1 ?
HKDC1 inhibitor: -3.3; Apaf1 inhib: -9.4; UBC9 SUMO inh: 15.2; GSTO1 inh: -2.5

What do the screens show for `CN(CC(=O)Nc1ccc(Cl)cc1)C(=O)c1sccc1-c1ccccc1`?
HKDC1 inhibitor: -1.4; Apaf1 inhib: 45.9*; Apaf-1 inh conf2: 33.9; Rh110 interf inh: 5.6

What do the screens show for `CCc1nnc(NC(=O)c2ccc(S(=O)(=O)N3CCCCC3)cc2)s1`?
HKDC1 inhibitor: -7.0; Apaf1 inhib: 54.7*; UBC9 SUMO inh: -0.1; GSTO1 inh: -2.6; Apaf-1 inh conf2: 15.9; Rh110 interf inh: 2.3

How did NCCCCCc1cn(CC(=O)NCCCCCCCCCCC(=O)N2CCNCC2)nn1 do in these assays?
HKDC1 inhibitor: 0.8; Apaf1 inhib: 2.2; GSTO1 inh: -1.1

What do the screens show for `C#CCOCCOCCOCCNc1nc(N2CCN(C(=O)CCCCCCCCCCNC(=O)[C@H]([C@@H](C)CC)n3cc(CCCCN=C(N)N)nn3)CC2)nc(N2CCN(C(=O)CCCCCCCCCCNC(=O)[C@H](CCCCN)n3cc(C)nn3)CC2)n1`?
HKDC1 inhibitor: 9.7; Apaf1 inhib: 73.2*; GSTO1 inh: -1.2; Apaf-1 inh conf2: 63.4*; Rh110 interf inh: 13.1; Fluor interf inh: >100

Results for COCc1nnc(NC(=O)C2CC(=O)N(CCc3ccc(F)cc3)C2)s1 (configuration not stated) ?
HKDC1 inhibitor: 0.6; Apaf1 inhib: 12.2; UBC9 SUMO inh: -4.0; GSTO1 inh: -2.1

How did CC(C)c1nc(N2CCN(C(=O)c3ccco3)CC2)c(C#N)c2c1COC(C)(C)C2 do in these assays?
HKDC1 inhibitor: 0.0; Apaf1 inhib: 19.1; UBC9 SUMO inh: 5.2; GSTO1 inh: 1.4

Results for COC(=O)C1=C(C)N(Cc2ccccc2)C(=NCCc2ccccn2)N[C@H]1c1cccc(C(F)(F)F)c1 ?
HKDC1 inhibitor: -3.0; Apaf1 inhib: 48.4*; Apaf-1 inh conf2: 12.2; Rh110 interf inh: 0.5

What do the screens show for `COc1ccc(/C=C2/C(=O)N(c3ccccc3)N=C2C)cc1OC`?
HKDC1 inhibitor: -0.9; Apaf1 inhib: 95.5*; UBC9 SUMO inh: 93.7; Apaf-1 inh conf2: 13.2; Rh110 interf inh: 6.0

How did O=C(CNC(=O)c1ccco1)NNC(=O)c1n[nH]c(=O)c2ccccc12 do in these assays?
HKDC1 inhibitor: -3.1; Apaf1 inhib: -4.7

How did Cc1c(CCOC(=O)c2ccc(Cl)cc2Cl)sc[n+]1CC(=O)c1ccc(Br)cc1 do in these assays?
HKDC1 inhibitor: -1.6; Apaf1 inhib: 71.2*; Apaf-1 inh conf2: 29.4; Rh110 interf inh: 9.4

From PubChem BioAssay
